Tests used:
[1] = test system: STS26T MPNST cells; test: Flow cytometry cell cycle analysis, STS26T; type: cell-based, human; settings: one- or two-IC50 doses, three days
[2] = test system: silvestrol-resistant 697-R leukemic cells; test: Cell proliferation of MDR1-overexpressing leukemic cells, 3 days; type: cell-based; settings: for sensitivity to MDR1 inhibition: 697-R versus 697 cells
[3] = test system: panel of MPNST, schwannoma, and meningioma cell lines; test: Growth-inhibitory activity compared in the cell line panel; type: cell-based; settings: all cell lines tested
Procedure, shortened: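 Compounds were made up as 10-mM stocks in DMSO. Cell lines were authenticated by STR genotyping and confirmed mycoplasma-free. Proliferation was read by resazurin assay.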

[4] = test system: parental 697 leukemic cells; test: Cell proliferation of parental leukemic cells, 3 days; type: cell-based; settings: 72 h, read-out: IC50 in 697 cells
[5] = test system: ST8814 MPNST cells; test: Flow cytometry cell cycle analysis, ST8814; type: cell-based, human; settings: one- or two-IC50 doses, three days
[6] = Toxicology study in dogs; type: in vivo; settings: same protocol, same lab
[7] = cited from earlier work

Row | SMILES | G2/M fraction [1] | sensitivity to MDR1 inhibition [2] | potency relative to silvestrol [3] | IC50 [4] | G2/M fraction [5] | pulmonary toxicity in dogs [6] | IC50 ([2]; MDR1, 72 h, read-out: IC50 in 697-R cells) | oral bioavailability [7]
1 | COc1ccc([C@@]23Oc4cc(OC)cc(OC)c4[C@]2(O)[C@H](O)[C@H](C(N)=O)[C@H]3c2ccccc2)cc1 [Didesmethylrocaglamide] | marked increase in the G2/M fraction | not sensitive to MDR1 inhibition | ~ 2 fold | 3 nM | marked increase in the G2/M fraction |  |  | 
2 | COc1ccc([C@@]23Oc4cc(OC)cc(OC)c4[C@]2(O)[C@H](O)[C@H](C(=O)N(C)C)[C@H]3c2ccccc2)cc1 [Rocaglamide] | marked increase in the G2/M fraction | not sensitive to MDR1 inhibition |  | 8 nM | marked increase in the G2/M fraction | did not produce adverse pulmonary findings |  | 
3 | COC(=O)[C@H]1[C@@H](O)[C@@]2(O)c3c(OC)cc(O[C@@H]4O[C@@H]([C@H](O)CO)CO[C@H]4OC)cc3O[C@@]2(c2ccc(OC)cc2)[C@@H]1c1ccccc1 [Silvestrol, reference compound] |  |  |  | 3.5 nM |  | massive lung damage | 26 nM | < 2%

Reference: publication PMC7056570 (Molecular cancer therapeutics, 2019)
